The results in this text go back to ChEMBL document CHEMBL1148647, “Structure-activity relationship studies on a series of novel, substituted 1-benzyl-5-phenyltetrazole P2X7 antagonists” (J Med Chem, 2006).

The source made the active and inactive calls. A value given as a limit tells only on which side of the number the result lay.

Data set [1] has as its system THP-1. Briefly: Ability to block pore formation in human THP1 cells assessed as inhibition of YO-PRO-1 diiodide dye uptake. The format is functional, cell-based. The method, boiled down: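 Differentiated human THP-1 cells stimulated with agonist BzATP for 1 h in presence of test compound. Pore formation read as inhibition of cellular uptake of the impermeable dye YO-PRO-1 diiodide.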

For data set [2], the target named is T1, P2X purinoceptor 7 (Homo sapiens, UniProt Q99572).
T1 sequence (Q99572 whole entry): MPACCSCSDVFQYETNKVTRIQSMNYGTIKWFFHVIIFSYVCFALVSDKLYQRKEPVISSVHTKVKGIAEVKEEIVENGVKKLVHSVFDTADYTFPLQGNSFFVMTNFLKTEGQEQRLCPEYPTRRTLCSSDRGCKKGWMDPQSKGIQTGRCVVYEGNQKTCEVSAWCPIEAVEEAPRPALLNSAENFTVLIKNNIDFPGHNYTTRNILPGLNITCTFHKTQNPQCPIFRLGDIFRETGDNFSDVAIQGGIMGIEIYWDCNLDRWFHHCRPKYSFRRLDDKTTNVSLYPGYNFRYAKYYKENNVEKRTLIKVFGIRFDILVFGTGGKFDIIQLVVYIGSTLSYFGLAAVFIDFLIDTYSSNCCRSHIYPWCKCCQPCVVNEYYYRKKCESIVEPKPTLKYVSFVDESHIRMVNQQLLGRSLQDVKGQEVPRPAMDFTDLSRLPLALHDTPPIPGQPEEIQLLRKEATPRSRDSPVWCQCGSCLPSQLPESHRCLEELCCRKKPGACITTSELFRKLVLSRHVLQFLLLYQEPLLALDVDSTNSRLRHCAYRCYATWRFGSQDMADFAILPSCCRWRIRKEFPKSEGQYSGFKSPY
Briefly: Antagonist activity at human P2X7 receptor expressed in human 1321N1 cells assessed as inhibition of calcium flux by FLIPR. The format is functional, cell-based. The method, boiled down:
(§1)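 Recombinant P2X7 (human or rat) stably transfected into human 1321N1 astrocytoma cells lacking endogenous P2X receptor function. Fluo-4 calcium dye, FLIPR read-out. 5-min antagonist pretreatment, then BzATP agonist. IC50 determined.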
A general note: Calcium assays in cells follow changes in intracellular calcium, usually with a dye or a luminescent sensor.

Data set [3] has as its target T2, P2X purinoceptor 7 (Rattus norvegicus, UniProt Q64663).
T2 sequence (Q64663 whole entry): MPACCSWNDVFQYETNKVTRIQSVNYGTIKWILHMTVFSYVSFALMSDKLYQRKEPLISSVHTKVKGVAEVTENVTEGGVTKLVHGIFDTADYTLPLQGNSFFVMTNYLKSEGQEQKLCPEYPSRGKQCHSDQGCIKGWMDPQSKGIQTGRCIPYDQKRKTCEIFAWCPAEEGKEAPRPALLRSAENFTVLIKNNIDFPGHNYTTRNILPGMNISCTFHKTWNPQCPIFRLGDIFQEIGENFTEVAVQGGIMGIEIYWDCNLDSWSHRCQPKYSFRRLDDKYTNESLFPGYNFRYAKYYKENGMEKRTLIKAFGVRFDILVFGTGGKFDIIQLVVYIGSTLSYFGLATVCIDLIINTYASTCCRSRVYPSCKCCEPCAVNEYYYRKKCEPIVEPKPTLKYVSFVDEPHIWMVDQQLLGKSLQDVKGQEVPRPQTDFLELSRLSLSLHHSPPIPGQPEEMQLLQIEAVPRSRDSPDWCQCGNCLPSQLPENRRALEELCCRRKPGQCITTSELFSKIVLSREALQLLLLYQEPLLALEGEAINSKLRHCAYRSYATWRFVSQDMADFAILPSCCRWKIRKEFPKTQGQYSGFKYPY
The data set is described as follows: Antagonist activity at rat P2X7 receptor expressed in human 1321N1 cells assessed as inhibition of calcium flux by FLIPR. Type of data set: functional, cell-based. The method, boiled down: as §1

In data set [4] the test system is THP-1. Briefly: Inhibition of ILbeta production in human THP1 cells. The format is functional, cell-based. The method, boiled down:
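Human THP-1 cells differentiated with LPS and IFNγ, then stimulated with BzATP for 30 min in presence of test compound. Released IL-1β quantified by EIA.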

Data set [5] is described as follows: Half life in rat at 10 umol/kg. The format is ADME, organism-based. The settings on record: in vivo.
In data set [6] the test system is Rattus norvegicus. Briefly: Reversal of mechanical allodynia in L5/L6 spinal nerve tight ligation model of neuropathic pain in ip dosed rat. Type of data set: functional. The method, boiled down: (§2)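 Spinal nerve ligation (L5/L6, Chung) done 7-14 days before testing. Antagonist given ip at 10-300 µmol/kg. Von Frey hair applied 30 min after dosing. Paw withdrawal threshold on injured (left) side compared with contralateral paw. ED50 and maximal response relative to contralateral side derived.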

Data set [7] deals with Rattus norvegicus. Briefly: Reversal of mechanical allodynia in L5/L6 spinal nerve tight ligation model of neuropathic pain in ip dosed rat relative to control. The format is functional. The method, boiled down: as §2
Data set [8] is described as follows: Oral bioavailability in rat at 10 umol/kg, ip. The format is ADME, organism-based. The settings on record: in vivo, intraperitoneal, read-out: Activity.
For data set [9], the system named is Rattus norvegicus. Briefly: Impairment of motor function in rat by rotarod assay up to 300 umol/kg, ip. Type of data set: functional, organism-based. The method, boiled down: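 Accelerating rotarod, ip dosing up to 300 µmol/kg. Time for the animal to fall from the rod recorded.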
A general note: In the rotarod test animals must keep their balance on a rotating rod.

As a reminder, the IC50 is the concentration that gives 50% inhibition. For `Clc1cccc(-n2nnnc2Cc2cccnc2)c1Cl`, the concentration for half-maximal inhibition (IC50) with THP-1 [1] was 398 nM; at P2X purinoceptor 7 [2], 100 nM.

With `Clc1ccccc1-c1nnnn1Cc1cccnc1`, the IC50 at P2X purinoceptor 7 [2] is 15800 nM.

With `Cc1noc(C)c1Cn1nnnc1-c1cccc(Cl)c1Cl`, the IC50 in the data set on THP-1 [1] was 794 nM; at P2X purinoceptor 7 [2] it was 158 nM.

As for `Cc1ncccc1Cn1nnnc1-c1cccc(Cl)c1Cl`, the IC50 at P2X purinoceptor 7 [3] is 200 nM; in the data set on THP-1 [1], 200 nM; in the data set with THP-1 [4], 158 nM; at P2X purinoceptor 7 [2], 31.6 nM.

In the case of `Fc1ccc(-n2nnnc2Cc2cccnc2)c(Cl)c1Cl`, the IC50 was 100 nM on P2X purinoceptor 7 [3], 39.8 nM in the data set on THP-1 [4] and 25.1 nM on P2X purinoceptor 7 [2].

For `FC(F)(F)c1cccc(-c2nnnn2Cc2cccnc2)c1Cl`, the IC50 was 63.1 nM on P2X purinoceptor 7 [3], 158 nM in the data set with THP-1 [1], 79.4 nM in the data set on THP-1 [4] and 12.6 nM on P2X purinoceptor 7 [2].

Take `c1ccc(Cn2nnnc2-c2ccncc2)cc1`: the half-maximal inhibitory concentration (IC50) on P2X purinoceptor 7 [2] was 31600 nM.

With `FC(F)(F)c1cccc(-n2nnnc2Cc2cccnc2)c1Cl`, the IC50 on P2X purinoceptor 7 [3] was 50.1 nM; in the data set on THP-1 [1] it was 50.1 nM; with THP-1 [4] it was 25.1 nM; at P2X purinoceptor 7 [2] it was 12.6 nM.

Regarding `Fc1cccc(-c2nnnn2Cc2cccnc2)c1C(F)(F)F`, the IC50 at P2X purinoceptor 7 [2] was 631 nM.

In the case of `Clc1ccc(-c2nnnn2Cc2cccnc2)cc1Cl`, the IC50 is 7940 nM in the data set on THP-1 [1] and 3980 nM on P2X purinoceptor 7 [2].

Turning to `Clc1cccc(-c2nnnn2CCc2cccnc2)c1Cl`, the IC50 is more than 10000 nM with THP-1 [1] and 12600 nM on P2X purinoceptor 7 [2].

In the case of `Cc1ccccc1Cn1nnnc1-c1cccc(Cl)c1Cl`, the IC50 at P2X purinoceptor 7 [3] was 63.1 nM; in the data set on THP-1 [1], 126 nM; in the data set with THP-1 [4], 158 nM; at P2X purinoceptor 7 [2], 15.8 nM.

For `Clc1c(-c2nnnn2Cc2ccccc2)ccc(N2CCCC2)c1Cl`, on P2X purinoceptor 7 [2], the IC50 was more than 10000 nM.

With `c1ccc(Cn2nnnc2-c2cccc3ncccc23)cc1`, the 50% inhibitory concentration (IC50) in the data set on THP-1 [1] is more than 10000 nM; on P2X purinoceptor 7 [2], 15800 nM.

`O=C(NCC12CC3CC(CC(C3)C1)C2)c1cccc(Cl)c1Cl`: on P2X purinoceptor 7 [2], the IC50 is 63.1 nM.

For the compound `Clc1cccc(-c2nnnn2Cc2ccncc2)c1Cl`, the IC50 on P2X purinoceptor 7 [3] was 3160 nM; in the data set on THP-1 [1] it was 2000 nM; with THP-1 [4], 20000 nM; at P2X purinoceptor 7 [2] it was 794 nM.

In the case of `c1ccc(Cn2nnnc2-c2cccc3cccnc23)cc1`, on P2X purinoceptor 7 [2], the IC50 was 25100 nM.

For `Clc1ccc(Cl)c(-c2nnnn2Cc2cccnc2)c1`, the IC50 is more than 10000 nM in the data set on THP-1 [1] and 15800 nM on P2X purinoceptor 7 [2].

Regarding `Clc1cccc(-c2nnnn2Cc2cccnc2)c1`, the values for the IC50 in the data set on THP-1 [1] and on P2X purinoceptor 7 [2] were more than 10000 nM and 7940 nM, respectively.

As usually defined, the half-life is how long it takes for the measured level to halve. Usually ED50 stands for the dose at which the effect has come halfway, by size or by number of responders. Take `Clc1cccc(-c2nnnn2Cc2cccnc2)c1Cl`: the half-life in data set [5] was 1 h. The IC50 is 316 nM on P2X purinoceptor 7 [3], 200 nM with THP-1 [1] and 398 nM in the data set on THP-1 [4]. Also, in the data set on Rattus norvegicus [6], the median effective dose (ED50) was 76 µmol/kg. Besides, in the data set on Rattus norvegicus [7], the Activity was 78%. In addition, the bioavailability in data set [8] is 19%. Besides, in the data set on Rattus norvegicus [9], the result was inactive.

Take `Fc1ccc(-c2nnnn2Cc2cccnc2)c(Cl)c1Cl`: the IC50 is 398 nM in the data set with THP-1 [1] and 12.6 nM at P2X purinoceptor 7 [2].

On to `Cc1ccccc1Cn1nnnc1-c1cccc(C)c1C`, for which the IC50 was 1260 nM in the data set on THP-1 [1] and 251 nM at P2X purinoceptor 7 [2].

As to `Clc1ccc(-c2nnnn2Cc2cccnc2)c(Cl)c1Cl`, the concentration for half-maximal inhibition (IC50) in the data set on THP-1 [1] is 1350 nM; on P2X purinoceptor 7 [2], 200 nM.

Turning to `Fc1ccc(-n2nnnc2Cc2cccnc2)c(Cl)c1C(F)(F)F`, the IC50 is 158 nM with THP-1 [1] and 20 nM on P2X purinoceptor 7 [2].

`Clc1cccc(-c2nnnn2Cc2ccccn2)c1Cl`: the IC50 was 2000 nM in the data set on THP-1 [1] and 501 nM on P2X purinoceptor 7 [2].

For `Clc1cccc(-c2nnnn2Cc2ccccc2)c1Cl`, the IC50 on P2X purinoceptor 7 [3] was 79.4 nM; in the data set with THP-1 [1], 501 nM; at P2X purinoceptor 7 [2] it was 39.8 nM.

Consider `COc1cccc(-c2nnnn2Cc2ccccc2Cl)c1OC`, for which the IC50 in the data set on THP-1 [1] was more than 10000 nM; on P2X purinoceptor 7 [2], 3980 nM.

Regarding `c1ccc(-c2nnnn2Cc2cccnc2)cc1`, the values for the concentration for half-maximal inhibition (IC50) in the data set with THP-1 [1] and at P2X purinoceptor 7 [2] were more than 10000 nM and 25100 nM, respectively.

As for `Fc1c(-c2nnnn2Cc2cccnc2)cccc1C(F)(F)F`, the IC50 on P2X purinoceptor 7 [3] was 79.4 nM; in the data set with THP-1 [1], 501 nM; in the data set with THP-1 [4], 501 nM; on P2X purinoceptor 7 [2], 63.1 nM.

`Cc1nc(C)c(Cn2nnnc2-c2cccc(Cl)c2Cl)s1`: the figures for the concentration for half-maximal inhibition (IC50) at P2X purinoceptor 7 [3], in the data set on THP-1 [1] and on P2X purinoceptor 7 [2] were 1260 nM, 251 nM and 50.1 nM, respectively.
